From ChEMBL document CHEMBL2016448, “Discovery of new piperidine amide triazolobenzodiazepinones as intestinal-selective CCK1 receptor agonists” (Bioorg Med Chem Lett, 2012) come the findings set out here.

The target of series [1] is T1, Cholecystokinin receptor type A (Homo sapiens, UniProt P32238).
T1 sequence (P32238 whole entry): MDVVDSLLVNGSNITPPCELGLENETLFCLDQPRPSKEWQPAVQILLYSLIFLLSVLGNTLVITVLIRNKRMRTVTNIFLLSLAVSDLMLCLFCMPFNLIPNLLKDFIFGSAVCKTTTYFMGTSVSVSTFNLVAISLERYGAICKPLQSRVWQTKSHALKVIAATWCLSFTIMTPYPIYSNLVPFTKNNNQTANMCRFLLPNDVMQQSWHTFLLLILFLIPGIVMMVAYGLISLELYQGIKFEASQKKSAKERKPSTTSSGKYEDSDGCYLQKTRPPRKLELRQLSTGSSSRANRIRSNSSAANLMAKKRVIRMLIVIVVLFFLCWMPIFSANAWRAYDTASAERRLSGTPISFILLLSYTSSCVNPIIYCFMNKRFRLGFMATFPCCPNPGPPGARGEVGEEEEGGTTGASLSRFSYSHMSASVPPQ
The experiment in a line: Agonist activity at human CCK1 receptor assessed as increase in CCK8-induced calcium release incubated in dark for 30 mins followed by light incubation for 30 mins measured by FLIPR assay. The format is functional. The method, boiled down: (§1)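 FLIPR functional assay in CHO cells expressing human CCK1R. Agonism expressed as % of the CCK-8 peptide response. Initial screen at 30 µM, with >30% counted as active. Actives then run as full dose–response. EC50 is the geometric mean of at least 2 independent experiments.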

The target in series [2] is T2, Cholecystokinin receptor type A (Homo sapiens) (UniProt P32238).
T2 sequence (whole entry): T1 sequence (P32238 whole entry)
The experiment in a line: Agonist activity at human CCK1 receptor assessed as increase in CCK8-induced calcium release incubated in dark for 30 mins followed by light incubation for 30 mins measured by FLIPR assay relative to CCK8. The format is functional. The method, boiled down: as §1

The nature of series [3]: Intrinsic clearance in human microsomes. The format is ADME, Microsome. The method, boiled down:
(§2)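 Intrinsic clearance measured in human liver microsomes. The free value is corrected for microsomal binding.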

The target in series [4] is T1, Cholecystokinin receptor type A. The experiment in a line: Displacement of [125I]-CCK-8 from human CCK1 receptor expressed in CHO cells after 90 mins by liquid scintillation counting. In general terms: Loss of bound radioactivity is the signal in a displacement assay; it reports binding, not function.
A short description of series [5]: Lipophilicity, log D of the compound at pH 7.4. The format is physicochemical. The note with it: buffer.
Series [6] is described as follows: Free intrinsic clearance in human microsomes. It counts as ADME, Microsome. The method, boiled down: as §2
The subject of series [7] is Mus musculus. The experiment in a line: Antiobesity in C57Bl/6J mouse assessed as reduction in gall bladder weight at 0.6 mg/kg, po measured after 1 hr relative to control. The format is functional. Set-up: scale not given: the % may be the effect or the level left.
A short description of series [8]: Drug excretion in Sprague-Dawley rat bile at 1 mg/kg, iv measured after 24 hrs. More on the design: dose 1 mg/kg, route intravenous. It counts as ADME, organism-based. The note with it: read-out: Ae. The method, boiled down:
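Bile-cannulated rats dosed iv at 1 mg/kg. Bile collected over 24 h and % of dose excreted into bile determined.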

The subject of a further series is Liver. The experiment in a line: Clearance in rat liver. It counts as ADME, organism-based. The note with it: in vivo.
Series [9] can be described thus: Solubility of the compound in phosphate buffer. It counts as physicochemical.
A short description of series [10]: Bioavailability in rat portal system. The format is ADME, organism-based.
The test system of series [11] is Mus musculus. The experiment in a line: Antiobesity in C57Bl/6J mouse assessed as reduction in gall bladder weight at 2 mg/kg, po measured after 24 hr relative to control. It counts as functional. Set-up: scale not given: the % may be the effect or the level left.
Series [12] in a line: Ratio free drug level in gut to portal system of Sprague-Dawley rat at 10 mg/kg, po administered as single dose measured after 4 hrs. It counts as ADME, organism-based. More on the design: dose 10 mg/kg, route oral. The method, boiled down: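 Single oral dose to rats. Gut and portal drug exposures were measured at 2 h and 4 h post-dose and corrected for non-specific binding to give free concentrations. The free gut to free portal ratio was then calculated at each time point.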

In the next series the test system is Plasma. The experiment in a line: Plasma clearance in Sprague-Dawley rat at 3 mg/kg, iv. It counts as ADME, organism-based. Set-up: dose 3 mg/kg, route intravenous. The note with it: in vivo.
Series [13] can be described thus: Tmax in Sprague-Dawley rat at 6 mg/kg, po. It counts as ADME, organism-based. Set-up: dose 6 mg/kg, route oral. The note with it: in vivo. The method, boiled down: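 Male Sprague–Dawley rats dosed iv or po. Oral doses given in SDD formulation. Plasma PK parameters reported as mean of n = 3 rats.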

In general, EC50 refers to the concentration giving half of the maximal effect. A word on the IC50: it is the concentration at which inhibition is half-maximal. For orientation: logD means the decadic logarithm of the distribution of all forms, ionised or not, between an organic phase and buffer at a given pH. A word on the bioavailability: it is dose-corrected exposure relative to a reference, in per cent. Usually Tmax stands for the time at which the peak concentration occurs.

Bounds are passed on as bounds.

With `O=C1C(Cc2c[nH]c3ccccc23)c2nnc(-c3ccccc3)n2-c2ccccc2N1CC(=O)N1CCCCC1CC1CCCCC1` (mixture of isomers), the half-maximal effective concentration (EC50) in series [1] came out at 256 nM. Further, the Efficacy in series [2] was found to be 88%. In series [3], this compound showed a clearance of 76 µL/min/mg. In addition, the IC50 in series [4] was found to be 4.24 nM.

Turning to `O=C1[C@@H](Cc2n[nH]c3ccccc23)c2nnc(-c3ccccc3)n2-c2ccccc2N1CC(=O)N1CCCCC1Cc1ccccc1` (some centres undefined), in series [1], the EC50 worked out at 12.9 nM. Moreover, the Efficacy in [2] was determined as 103%. For the same compound, the logD in series [5] (read-out: logD) was found to be 4.6. In series [6], this compound displayed a CL free of 846 µL/min/mg. In addition, the Activity in the series on Mus musculus [7] turned out to be 91%. Also, the dose excreted at 24 h in series [8] was determined as 0.32%. The compound also returned an IC50 in [4] of 36 nM.

Consider `CC(C)C1CCCCN1C(=O)CN1C(=O)C(Cc2c[nH]c3ccccc23)c2nnc(-c3ccccc3)n2-c2ccccc21` (mixture of isomers), for which the EC50 in [1] was found to be 494 nM. Further, the Efficacy in [2] turned out to be 95%. In addition, the clearance in series [3] turned out to be 220 µL/min/mg. In series [4], this compound displayed a 50% inhibitory concentration (IC50) of 80.1 nM.

`O=C1C(Cc2c[nH]c3ccccc23)c2nnc(-c3ccccc3)n2-c2ccccc2N1CC(=O)N1CCCCC1Cc1ccncc1` (mixture of isomers): the concentration for a half-maximal effect (EC50) in series [1] came out at 421 nM. Further, the Efficacy in series [2] turned out to be 89%. Further, in [3], the clearance came out at 111 µL/min/mg. This compound also came in with an IC50 in [4] of 340 nM.

Turning to `CC(C)N(Cc1ccccc1)C(=O)CN1C(=O)[C@@H](Cc2c[nH]c3ccccc23)c2nnc(-c3ccccc3)n2-c2ccccc21` [CE-326597], the CLH in the series with Liver is 47 mL/min/kg. The solubility result in series [9] is reported as “Insoluble”. The same compound gave a bioavailability in series [10] of 9%. Besides, the Efficacy in series [2] came to 95%. The clearance in [3] worked out at 199 µL/min/mg; in the series with Plasma, 41.7 mL/min/kg. For the same compound, the logD in series [5] is reported as 4.9. Besides, the CL free in series [6] stood at 597 µL/min/mg. Besides, the Activity in the series with Mus musculus [7] stood at 91%; with Mus musculus [11] it was 27.5%. Further, the Kp uu at 4 h in series [12] was determined as 65. Moreover, the dose excreted at 24 h in series [8] is 0.04%. The Tmax in series [13] was determined as 1.33 h.

In the case of `CCC1CCCCN1C(=O)CN1C(=O)C(Cc2c[nH]c3ccccc23)c2nnc(-c3ccccc3)n2-c2ccccc21` (mixture of isomers), in [1], the EC50 worked out at 400 nM. Moreover, the Efficacy in series [2] is 78%. In series [3], this compound came in with a clearance greater than 300 µL/min/mg. The compound further gave an IC50 in [4] of 36.9 nM.

With `Cc1cccc(CC2CCCCN2C(=O)CN2C(=O)[C@@H](Cc3n[nH]c4ccccc34)c3nnc(-c4ccccc4)n3-c3ccccc32)c1` (some centres undefined), the EC50 in series [1] was found to be 669 nM. In addition, the Efficacy in series [2] came to 75%. In [5] (read-out: logD), the pH-dependent lipophilicity (logD) was found to be 5.1. The IC50 in [4] is 87.6 nM.

Take `COCCC1CCCCN1C(=O)CN1C(=O)C(Cc2c[nH]c3ccccc23)c2nnc(-c3ccccc3)n2-c2ccccc21` (mixture of isomers): the EC50 in [1] was determined as 52.5 nM. The Efficacy in series [2] was determined as 97%. This compound gave a clearance in series [3] greater than 300 µL/min/mg. Moreover, the IC50 in [4] was 49.3 nM.
